Assay results reported in publication PMC5299035 (Drug development research, 2016).

Columns and labels:
Type in all cases: cell-based
human neutrophils = assay: Ca2+ mobilization assay in human neutrophils; settings: Homo sapiens, Neutrophil, read-out: Ca2+ flux human neutrophils EC50
Summary of the method: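 Neutrophils from healthy donors were purified by dextran sedimentation, Histopaque 1077 gradient and hypotonic red-cell lysis (>95% pure, >98% viable). After Fluo-4 AM loading (1.25 μg/mL final, 30 min, 37 °C, dark), cells were seeded at 2 × 10^5/well in HBSS with Ca2+/Mg2+. Fluorescence (485/538 nm) was tracked every 5 s for 240 s at room temperature. Maximum change over baseline was normalised, and EC50 came from a 5-6-point nonlinear fit.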

FPR1 = biological target: T1, FPR1 (Homo sapiens, UniProt P21462); assay: Ca2+ mobilization assay in FPR1-HL60 cells; settings: for Emax: read-out: Ca2+ flux FPR1-HL60 efficacy
T1 sequence (P21462 1-350): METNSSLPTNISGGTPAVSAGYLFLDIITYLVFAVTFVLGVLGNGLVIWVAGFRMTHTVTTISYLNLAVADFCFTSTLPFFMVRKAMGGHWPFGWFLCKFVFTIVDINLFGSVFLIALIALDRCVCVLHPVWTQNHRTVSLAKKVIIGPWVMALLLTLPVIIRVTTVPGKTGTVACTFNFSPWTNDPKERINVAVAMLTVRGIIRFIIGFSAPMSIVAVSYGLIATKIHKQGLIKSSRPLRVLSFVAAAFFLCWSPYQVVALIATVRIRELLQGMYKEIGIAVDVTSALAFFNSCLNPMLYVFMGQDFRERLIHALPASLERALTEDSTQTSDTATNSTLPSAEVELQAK
Summary of the method: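 FPR1-transfected HL60 cells were grown in RPMI 1640 with 10% heat-inactivated FCS, 10 mM HEPES and G418 (1 mg/mL). Cells were loaded with Fluo-4 AM (1.25 μg/mL final) for 30 min at 37 °C in the dark, then washed and seeded in HBSS+ at 2 × 10^5 cells/well. Fluorescence (485/538 nm) was read every 5 s for 240 s at room temperature after compound addition. Peak rise over baseline was set against 5 nM fMLF (100%). EC50 came from nonlinear regression of 5-6-point curves, mean of three independent experiments. No activity meant no response within 2 min (limits: efficacy >20%, EC50 <50 μM).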

FPR2 = biological target: T2, FPR2 (Homo sapiens, UniProt P25090); assay: Ca2+ mobilization assay in FPR2-HL60 cells; settings: for Emax: read-out: Ca2+ flux FPR2-HL60 efficacy
T2 sequence (P25090 1-351): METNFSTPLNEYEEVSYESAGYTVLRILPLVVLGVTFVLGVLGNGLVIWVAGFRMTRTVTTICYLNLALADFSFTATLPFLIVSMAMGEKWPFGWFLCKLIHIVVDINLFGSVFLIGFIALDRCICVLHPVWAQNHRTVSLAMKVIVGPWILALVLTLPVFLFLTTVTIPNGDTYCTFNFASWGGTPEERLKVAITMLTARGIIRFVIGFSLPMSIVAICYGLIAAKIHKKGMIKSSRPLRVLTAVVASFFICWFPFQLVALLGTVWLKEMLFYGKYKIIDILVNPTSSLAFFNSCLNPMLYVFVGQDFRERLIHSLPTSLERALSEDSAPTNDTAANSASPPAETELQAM
Summary of the method: (§1)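 FPR2- or FPR3-transfected HL60 cells were grown in RPMI 1640 with 10% heat-inactivated FCS and G418 1 mg/mL. Cells were loaded with Fluo-4 AM (1.25 μg/mL final) for 30 min at 37 °C in the dark, washed, and seeded at 2 × 10^5 cells/well in HBSS+. Fluorescence (ex 485/em 538 nm) was read every 5 s for 240 s at room temperature. Peak rise over baseline was normalised to the reference agonist. EC50 came from 5-6-point nonlinear regression over three independent experiments.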

FPR3 = biological target: T3, FPR3 (Homo sapiens, UniProt P25089); assay: Ca2+ mobilization assay in FPR3-HL60 cells; settings: for Emax: read-out: Ca2+ flux FPR3-HL60 efficacy
T3 sequence (P25089 1-353): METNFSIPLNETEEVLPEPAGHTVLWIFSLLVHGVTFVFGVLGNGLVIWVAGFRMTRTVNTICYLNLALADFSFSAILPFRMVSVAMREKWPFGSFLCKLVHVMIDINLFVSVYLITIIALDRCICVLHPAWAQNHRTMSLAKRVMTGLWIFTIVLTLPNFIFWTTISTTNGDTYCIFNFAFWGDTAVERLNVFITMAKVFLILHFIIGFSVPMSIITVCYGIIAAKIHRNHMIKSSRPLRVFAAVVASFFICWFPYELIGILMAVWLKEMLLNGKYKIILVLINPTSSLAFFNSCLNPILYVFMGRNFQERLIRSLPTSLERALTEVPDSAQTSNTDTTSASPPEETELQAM
Summary of the method: as §1

mouse neutrophils = assay: Ca2+ mobilization assay in mouse neutrophils; settings: % of the response induced by 10 nM WKYMVm
Summary of the method: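 Bone marrow was flushed from BALB/c mouse tibias and femurs and separated on a Percoll gradient (45/50/55/62/81%, 1600g, 30 min, 10 °C). Red cells were removed over Histopaque 1119. Neutrophils were loaded with Fluo-4 AM (1.25 μg/mL final) for 30 min at 37 °C, seeded in HBSS+ at 2 × 10^5 cells/well, and read at 485/538 nm every 5 s for 240 s at room temperature. Responses were normalized to 10 nM WKYMVm. EC50 came from nonlinear regression of 5-6-point curves, three experiments.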

mouse Fpr2 = biological target: T4, mouse Fpr2 (Mus musculus, UniProt O88536); assay: Ca2+ mobilization assay in mFpr2-RBL cells
T4 sequence (O88536 1-351): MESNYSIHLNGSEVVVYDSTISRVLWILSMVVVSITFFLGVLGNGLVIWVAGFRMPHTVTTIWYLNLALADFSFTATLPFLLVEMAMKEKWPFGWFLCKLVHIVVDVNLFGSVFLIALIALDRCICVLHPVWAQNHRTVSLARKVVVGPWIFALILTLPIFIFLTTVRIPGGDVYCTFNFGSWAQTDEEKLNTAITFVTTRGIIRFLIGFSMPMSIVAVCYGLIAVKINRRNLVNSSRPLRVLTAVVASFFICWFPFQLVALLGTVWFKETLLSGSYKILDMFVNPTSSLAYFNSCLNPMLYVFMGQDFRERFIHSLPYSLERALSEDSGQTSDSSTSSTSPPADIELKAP
Summary of the method: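 RBL-2H3 cells stably expressing mouse Fpr2 were grown in DMEM with 20% FBS, 10 mM HEPES and G418 (250 μg/ml). Fluo-4 AM (1.25 μg/mL final) was loaded for 30 min at 37 °C in the dark. Cells were seeded in HBSS+ at 2 × 10^5 cells/well, and fluorescence (485/538 nm) was read every 5 s for 240 s at room temperature. Peak rise was normalized to 10 nM WKYMVm (100%). EC50 came from nonlinear regression of 5-6-point curves over three independent experiments.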

| SMILES | EC50 (human neutrophils) [µM] | Emax (FPR1) [%] | Emax (FPR2) [%] | EC50 (FPR3) [µM] | Emax (FPR3) [%] | EC50 (mouse Fpr2) [µM] | Ca2+ flux mFpr2-RBL efficacy (mouse Fpr2; % of the response induced by 10 nM WKYMVm) [%] | EC50 (FPR1) [µM] | EC50 (FPR2) [µM] | Ca2+ flux mouse neutrophils efficacy (mouse neutrophils) [%] |
| --- | --- | --- | --- | --- | --- | --- | --- | --- | --- | --- |
| CC(=O)c1sc(=O)n(CC(=O)Nc2ccc(Br)cc2)c1C [9a, 2-(5-Acetyl-4-methyl-2-oxo-thiazol-3-yl)-N-(4-bromophenyl)acetamide] | 12.2 ± 2.5 | 75 | 60 | – | – | – | – | 8.9 ± 1.9 | 5.8 ± 1.4 | – |
| Cc1csc(=O)n1CC(=O)Nc1ccc(Br)cc1 [9b, N-(4-Bromophenyl)-2-(4-methyl-2-oxo-thiazol-3-yl)acetamide] | 10.7 ± 2.3 | 70 | 80 | 27.8 ± 3.2 | 85 | – | – | 12.4 ± 2.6 | 4.1 ± 1.1 | – |
| COc1ccc(-c2csc(=O)n2CC(=O)Nc2ccc(Br)cc2)cc1 [9e, N-(4-Bromophenyl)-2-[4-(4-methoxyphenyl)-2-oxothiazol-3-yl]acetamide] | 7.4 ± 2.3 | 110 | 100 | 36.1 ± 3.3 | 85 | – | – | 2.6 ± 0.6 | 1.8 ± 0.16 | – |
| O=C(Cn1c(-c2cccc(Cl)c2)csc1=O)Nc1ccc(Br)cc1 [9f, N-(4-Bromophenyl)-2-[4-(3-chlorophenyl)-2-oxothiazol-3-yl]acetamide] | 11.1 ± 2.8 | 75 | 110 | 32.2 ± 3.6 | 75 | – | – | 6 ± 1.7 | 3 ± 0.7 | – |
| O=C(Cn1c(-c2ccc(Cl)cc2)csc1=O)Nc1ccc(Br)cc1 [9g, N-(4-Bromophenyl)-2-[4-(4-chlorophenyl)-2-oxothiazol-3-yl]acetamide] | 12.2 ± 3.1 | 75 | 75 | – | – | – | – | – | – | – |
| Nc1ccc(-c2csc(=O)n2CC(=O)Nc2ccc(Br)cc2)cc1 [compound 10, 2-[4-(4-Aminophenyl)-2-oxothiazol-3-yl]-N-(4-bromophenyl)acetamide] | 36.1 ± 3.9 | 80 | 65 | – | – | – | – | 34.9 ± 4.2 | 14.7 ± 3.7 | – |

The next compounds have a lower EC50 (human neutrophils) than those just listed; values first:

| EC50 (human neutrophils) [µM] | Emax (FPR1) [%] | Emax (FPR2) [%] | EC50 (FPR3) [µM] | Emax (FPR3) [%] | EC50 (mouse Fpr2) [µM] | Ca2+ flux mFpr2-RBL efficacy (mouse Fpr2; % of the response induced by 10 nM WKYMVm) [%] | EC50 (FPR1) [µM] | EC50 (FPR2) [µM] | SMILES | Ca2+ flux mouse neutrophils efficacy (mouse neutrophils) [%] |
| --- | --- | --- | --- | --- | --- | --- | --- | --- | --- | --- |
| 1.2 ± 0.3 | 120 | 100 | 4.1 ± 1.7 | 100 | – | – | – | – | CCc1c(C)nn(CC(=O)Nc2ccc(Br)cc2)c(=O)c1Cc1cccc(OC)c1 [4c, N-(4-Bromophenyl)-2-[4-ethyl-5-(3-methoxybenzyl)-3-methyl-6-oxopyridazin-1(6H)-yl]acetamide] | – |
| 3.2 ± 1.2 | 115 | 90 | 3.4 ± 0.76 | 65 | – | – | – | – | CCCc1c(C)nn(CC(=O)Nc2ccc(Br)cc2)c(=O)c1Cc1cccc(OC)c1 [4d, N-(4-Bromophenyl)-2-[5-(3-methoxybenzyl)-3-methyl-6-oxo-4-propylpyridazin-1(6H)-yl]acetamide] | – |
| 2.7 ± 0.7 | – | 90 | – | – | – | – | – | – | CCCCc1c(C)nn(CC(=O)Nc2ccc(Br)cc2)c(=O)c1Cc1cccc(OC)c1 [4e, N-(4-Bromophenyl)-2-[4-butyl-5-(3-methoxybenzyl)-3-methyl-6-oxopyridazin-1(6H)-yl]acetamide] | – |
| 5.4 ± 0.26 | 160 | – | – | – | 28.8 ± 5.2 | 180 | – | – | COc1cccc(Cc2c(-c3ccccc3)c(C)nn(CC(=O)Nc3ccc(Br)cc3)c2=O)c1 [4f, N-(4-Bromophenyl)-2-[5-(3-methoxybenzyl)-3-methyl-6-oxo-4-phenylpyridazin-1(6H)-yl]acetamide] | 95 |
| 2 ± 0.29 | 110 | 90 | – | – | – | – | 5.7 ± 2.1 | 0.51 ± 0.19 | Cc1cc(=O)n(CC(=O)Nc2ccc(Br)cc2)nc1C [7a, N-(4-Bromophenyl)-2-[3,4-dimethyl-6-oxopyridazin-1(6H)-yl]acetamide] | 70 |
| 0.2 ± 0.056 | – | 115 | 0.97 ± 0.23 | 95 | – | – | – | 0.15 ± 0.052 | Cc1nn(CC(=O)Nc2ccc(Br)cc2)c(=O)cc1-c1ccccc1 [7b, N-(4-Bromophenyl)-2-[3-methyl-6-oxo-4-phenylpyridazin-1(6H)-yl]acetamide] | 75 |
| 6 ± 1.5 | 100 | 95 | 19.7 ± 2.4 | 135 | – | – | 1.8 ± 0.6 | 2.1 ± 0.6 | O=C(Cn1c(-c2ccccc2)csc1=O)Nc1ccc(Br)cc1 [9c, N-(4-Bromophenyl)-2-(2-oxo-4-phenyl-thiazol-3-yl)acetamide] | – |
| 1.3 ± 0.3 | 90 | 120 | 5.1 ± 1.7 | 100 | – | – | – | – | COc1cccc(-c2csc(=O)n2CC(=O)Nc2ccc(Br)cc2)c1 [9d, N-(4-Bromophenyl)-2-[4-(3-methoxyphenyl)-2-oxothiazol-3-yl]-acetamide] | – |
| 1.5 ± 0.4 | 60 | – | – | – | – | – | – | – | O=C(Cn1c(-c2ccc([N+](=O)[O-])cc2)csc1=O)Nc1ccc(Br)cc1 [9h, N-(4-Bromophenyl)-2-[4-(4-nitrophenyl)-2-oxothiazol-3-yl]acetamide] | – |
